ChEMBL document CHEMBL4813913, “In vitro identification of imidazo[1,2-a]pyrazine-based antileishmanial agents and evaluation of L. major casein kinase 1 inhibition” (Eur J Med Chem, 2021)

Tests used:
[1] = Toxicity against Galleria mellonella larva assessed as cuticular darkening at 50 mg/kg measured for 7 days; format: organism-based; conditions: in vivo, 168 h, time 7 day
Summary of the method: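 G. mellonella larvae (6th stage, 260–320 mg), groups of ten. Injected in the 4th left pro-leg with 10 μL at 10–50 mg/kg; controls got PBS/DMSO (DMSO <40%). Kept in the dark at 37 °C. Survival and cuticular darkening scored daily for 7 days; death taken as no movement on stimulus. Kaplan-Meier with log-rank test; two independent experiments.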

[2] = target: Receptor-interacting serine/threonine-protein kinase 3 (Homo sapiens, UniProt Q9Y572); assay: Inhibition of recombinant human RIPK3 expressed in baculovirus infected Sf9 cells using MBP as substrate in presence of [gamma-33P]ATP by radiometric assay
[3] = system: Leishmania infantum; assay: Antileishmanial activity against amastigote stage of Leishmania infantum (MHOM/FR/2008/LEM5700) infected in mouse RAW264.7 cells assessed as reduction in parasitic proliferation measured by SYBR Green 1 dye based fluorescence assay; format: functional, organism-based; conditions: MHOM/FR/2008/LEM5700, RAW264.7
Summary of the method: (§1)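 RAW 264.7 macrophages seeded at 100,000 cells/well in DMEM with 10% heat-inactivated FBS, 24 h at 37 °C, 5% CO₂. Infected with plateau-phase promastigotes (parasite:macrophage 16:1) for 24 h. Compounds serially diluted, final 391 nM–100 μM. Amastigote viability read by SYBR Green I after lysis and 3 freeze-thaw cycles. IC50 by nonlinear regression against excipient-treated controls. Miltefosine reference.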

[4] = target: T1, Dual specificity tyrosine-phosphorylation-regulated kinase 1A (Rattus norvegicus, UniProt Q63470); assay: Inhibition of recombinant rat DYRK1A (1 to 499 ) expressed in bacterial expression system using KKISGRLSPIMTEQ as substrate in presence of [gamma-33P]ATP measured by radiometric assay; conditions: for inhibition (INH): rat
[5] = Selectivity index, ratio of CC50 for human MRC5 cells to IC50 for amastigote stage of Leishmania donovani (MHOM/ET/67/HU3) infected in mouse RAW264.7 cells; format: toxicity, cell-based; conditions: read-out: Ratio CC50/IC50
Summary of the method: (§2)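 Selectivity index is CC50 on RAW 264.7 or MRC-5 cells divided by IC50 on intracellular amastigotes.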

[6] = Selectivity index, ratio of CC50 for human MRC5 cells to IC50 for amastigote stage of Leishmania braziliensis (MHOM/BR/75/M2903b) infected in mouse RAW264.7 cells; format: toxicity, cell-based; conditions: read-out: Ratio CC50/IC50; summary of the method: as §2
[7] = Selectivity index, ratio of CC50 for mouse RAW264.7 cells to IC50 for amastigote stage of Leishmania amazonensis (MHOM/BR/73/M2269) infected in mouse RAW264.7 cells; format: toxicity, cell-based; conditions: read-out: Ratio CC50/IC50; summary of the method: as §2
[8] = Selectivity index, ratio of CC50 for human MRC5 cells to IC50 for amastigote stage of Leishmania infantum (MHOM/FR/2008/LEM5700) infected in mouse RAW264.7 cells; format: toxicity, cell-based; conditions: read-out: Ratio CC50/IC50; summary of the method: as §2
[9] = system: Leishmania donovani; assay: Antileishmanial activity against amastigote stage of Leishmania donovani (MHOM/ET/67/HU3) infected in mouse RAW264.7 cells assessed as reduction in parasitic proliferation measured by SYBR Green 1 dye based fluorescence assay; format: functional, organism-based; conditions: MHOM/ET/67/HU3, RAW264.7; summary of the method: as §1
[10] = system: Leishmania braziliensis; assay: Antileishmanial activity against amastigote stage of Leishmania braziliensis (MHOM/BR/75/M2903b) infected in mouse RAW264.7 cells assessed as reduction in parasitic proliferation measured by SYBR Green 1 dye based fluorescence assay; format: functional, organism-based; summary of the method: as §1
[11] = system: Leishmania amazonensis; assay: Antileishmanial activity against amastigote stage Leishmania amazonensis (MHOM/BR/73/M2269) infected in mouse RAW264.7 cells assessed as reduction in parasitic proliferation measured by SYBR Green 1 dye based fluorescence assay; format: functional, organism-based; conditions: MHOM/BR/73/M2269, RAW264.7; summary of the method: as §1
[12] = target: T2, Aurora kinase B (Homo sapiens, UniProt Q96GD4); assay: Inhibition of recombinant human AURKB expressed in baculovirus infected Sf9 cells using MBP as substrate in presence of [gamma-33P]ATP measured by radiometric assay
[13] = Inhibition of recombinant Leishmania major CK1.2 expressed in bacterial expression system using RRKHAAIGSpAYSITA as substrate in presence of [gamma-33P]ATP by radiometric assay
[14] = target: T3, CDK9/cyclin T1 (Homo sapiens, UniProt P50750); assay: Inhibition of human recombinant CDK9/CyclinT expressed in baculovirus infected Sf9 cells using YSPTSPSYSPTSPSYSPTSPSKKK as substrate in presence of [gamma-33P]ATP by radiometric assay
[15] = target: Cyclin-dependent kinase 5/CDK5 activator 1 (Homo sapiens, UniProt Q00535); assay: Inhibition of human recombinant CDK5/ p25 expressed in bacterial expression system using histone H1 as substrate in presence of ATP measured after 30 mins by ADP-Glo assay
[16] = target: T2, Aurora kinase B; assay: Inhibition of recombinant human AURKB expressed in baculovirus infected Sf9 cells using MBP as substrate in presence of ATP measured after 30 mins by ADP-Glo assay; conditions: sf9, 0.5 h
[17] = target: T3, CDK9/cyclin T1; assay: Inhibition of human recombinant CDK9/CyclinT expressed in baculovirus infected Sf9 cells using YSPTSPSYSPTSPSYSPTSPSKKK as substrate in presence of ATP measured after 30 mins by ADP-Glo assay
[18] = target: Dual specificity protein kinase CLK1 (Mus musculus, UniProt P22518); assay: Inhibition of recombinant mouse CLK1 expressed in bacteria using GRSRSRSRSRSR as substrate in presence of ATP measured after 30 mins by ADP-Glo assay
[19] = target: T1, Dual specificity tyrosine-phosphorylation-regulated kinase 1A; assay: Inhibition of recombinant rat DYRK1A (1 to 499 ) expressed in bacterial expression system using KKISGRLSPIMTEQ as substrate in presence of ATP measured after 30 mins by ADP-Glo assay; conditions: 0.5 h
[20] = target: CDK2/Cyclin A2 (Homo sapiens, UniProt P24941); assay: Inhibition of human CDK2/ cyclinA using histone H1 as substrate in presence of ATP measured after 30 mins by ADP-Glo assay; format: protein-complex assay
[21] = target: Serine/threonine-protein kinase pim-1 (Homo sapiens, UniProt P11309); assay: Inhibition of recombinant human PIM1 expressed in bacteria using histone H1 as substrate in presence of ATP measured after 30 mins by ADP-Glo assay; conditions: 0.5 h
Sequence of Serine/threonine-protein kinase pim-1 (P11309 whole entry): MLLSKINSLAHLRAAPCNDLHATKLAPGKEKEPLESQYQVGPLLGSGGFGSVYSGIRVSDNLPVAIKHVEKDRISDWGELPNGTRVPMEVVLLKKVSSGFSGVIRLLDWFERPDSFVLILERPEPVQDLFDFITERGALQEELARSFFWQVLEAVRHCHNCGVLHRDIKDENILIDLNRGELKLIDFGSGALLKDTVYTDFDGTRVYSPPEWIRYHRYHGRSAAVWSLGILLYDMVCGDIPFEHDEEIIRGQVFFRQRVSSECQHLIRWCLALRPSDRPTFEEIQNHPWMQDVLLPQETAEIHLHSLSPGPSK

Sequence of Cyclin-dependent kinase 5/CDK5 activator 1 (Q00535 whole entry): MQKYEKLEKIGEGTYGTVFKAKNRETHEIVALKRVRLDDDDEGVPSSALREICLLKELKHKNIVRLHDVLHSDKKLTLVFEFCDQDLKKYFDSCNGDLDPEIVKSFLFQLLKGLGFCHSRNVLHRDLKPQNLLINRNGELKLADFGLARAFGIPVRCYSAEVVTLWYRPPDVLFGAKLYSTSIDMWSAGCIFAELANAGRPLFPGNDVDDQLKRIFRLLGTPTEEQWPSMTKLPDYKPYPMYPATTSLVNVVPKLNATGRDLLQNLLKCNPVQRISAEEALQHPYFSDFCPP
Sequence of Cyclin-dependent kinase 5/CDK5 activator 1 (Q15078 whole entry, further chain): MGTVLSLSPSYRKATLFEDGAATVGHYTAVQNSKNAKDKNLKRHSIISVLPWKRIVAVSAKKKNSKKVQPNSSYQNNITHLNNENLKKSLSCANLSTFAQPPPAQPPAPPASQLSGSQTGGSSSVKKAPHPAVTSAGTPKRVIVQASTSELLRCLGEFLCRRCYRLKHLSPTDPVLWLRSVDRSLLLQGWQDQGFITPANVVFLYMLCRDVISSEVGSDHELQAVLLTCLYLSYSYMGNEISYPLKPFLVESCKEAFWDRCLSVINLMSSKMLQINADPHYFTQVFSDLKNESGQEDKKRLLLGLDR
Sequence of Receptor-interacting serine/threonine-protein kinase 3 (Q9Y572 whole entry): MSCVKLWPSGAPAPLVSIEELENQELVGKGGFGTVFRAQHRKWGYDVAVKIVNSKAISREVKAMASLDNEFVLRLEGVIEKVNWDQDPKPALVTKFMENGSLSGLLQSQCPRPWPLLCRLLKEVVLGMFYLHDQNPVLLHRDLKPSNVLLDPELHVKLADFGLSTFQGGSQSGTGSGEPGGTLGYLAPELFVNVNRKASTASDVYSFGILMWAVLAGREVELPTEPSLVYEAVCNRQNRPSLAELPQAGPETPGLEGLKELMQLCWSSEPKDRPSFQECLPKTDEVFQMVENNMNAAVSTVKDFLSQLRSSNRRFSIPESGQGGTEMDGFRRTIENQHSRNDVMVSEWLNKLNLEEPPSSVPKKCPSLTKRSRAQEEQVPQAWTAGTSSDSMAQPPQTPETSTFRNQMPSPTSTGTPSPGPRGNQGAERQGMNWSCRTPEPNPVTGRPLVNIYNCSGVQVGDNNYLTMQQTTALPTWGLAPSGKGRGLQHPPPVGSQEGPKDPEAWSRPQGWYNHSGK
T3 sequence (O60563 whole entry): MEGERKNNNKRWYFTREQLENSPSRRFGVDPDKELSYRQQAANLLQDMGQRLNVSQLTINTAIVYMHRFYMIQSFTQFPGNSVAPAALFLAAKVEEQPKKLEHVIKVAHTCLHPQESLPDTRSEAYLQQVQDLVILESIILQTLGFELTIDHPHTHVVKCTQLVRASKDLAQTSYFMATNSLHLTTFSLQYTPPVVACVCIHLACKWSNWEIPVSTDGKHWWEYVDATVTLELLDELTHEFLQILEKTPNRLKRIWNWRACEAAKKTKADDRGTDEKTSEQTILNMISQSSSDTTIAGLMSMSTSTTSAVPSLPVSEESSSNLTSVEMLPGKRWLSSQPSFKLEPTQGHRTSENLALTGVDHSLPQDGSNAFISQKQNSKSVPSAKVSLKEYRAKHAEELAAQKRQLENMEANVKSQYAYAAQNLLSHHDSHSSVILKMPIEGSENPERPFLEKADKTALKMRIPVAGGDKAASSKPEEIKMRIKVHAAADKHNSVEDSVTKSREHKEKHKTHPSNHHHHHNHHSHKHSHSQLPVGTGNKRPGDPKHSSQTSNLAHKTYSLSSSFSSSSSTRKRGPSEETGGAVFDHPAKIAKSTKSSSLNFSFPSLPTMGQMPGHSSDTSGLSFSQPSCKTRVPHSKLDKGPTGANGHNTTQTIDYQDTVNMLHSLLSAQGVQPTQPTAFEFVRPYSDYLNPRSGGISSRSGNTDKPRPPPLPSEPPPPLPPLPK
T3 sequence (P50750 whole entry): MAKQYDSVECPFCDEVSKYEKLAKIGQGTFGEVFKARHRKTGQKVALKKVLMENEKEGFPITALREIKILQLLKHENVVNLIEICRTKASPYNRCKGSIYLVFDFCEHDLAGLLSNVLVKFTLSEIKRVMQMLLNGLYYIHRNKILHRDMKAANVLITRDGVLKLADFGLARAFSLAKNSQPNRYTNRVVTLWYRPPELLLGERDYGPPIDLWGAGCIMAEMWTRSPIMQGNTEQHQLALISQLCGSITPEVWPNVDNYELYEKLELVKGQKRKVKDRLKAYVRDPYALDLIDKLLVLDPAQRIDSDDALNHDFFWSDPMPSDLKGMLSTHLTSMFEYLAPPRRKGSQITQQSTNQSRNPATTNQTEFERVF
Sequence of Dual specificity protein kinase CLK1 (P22518 whole entry): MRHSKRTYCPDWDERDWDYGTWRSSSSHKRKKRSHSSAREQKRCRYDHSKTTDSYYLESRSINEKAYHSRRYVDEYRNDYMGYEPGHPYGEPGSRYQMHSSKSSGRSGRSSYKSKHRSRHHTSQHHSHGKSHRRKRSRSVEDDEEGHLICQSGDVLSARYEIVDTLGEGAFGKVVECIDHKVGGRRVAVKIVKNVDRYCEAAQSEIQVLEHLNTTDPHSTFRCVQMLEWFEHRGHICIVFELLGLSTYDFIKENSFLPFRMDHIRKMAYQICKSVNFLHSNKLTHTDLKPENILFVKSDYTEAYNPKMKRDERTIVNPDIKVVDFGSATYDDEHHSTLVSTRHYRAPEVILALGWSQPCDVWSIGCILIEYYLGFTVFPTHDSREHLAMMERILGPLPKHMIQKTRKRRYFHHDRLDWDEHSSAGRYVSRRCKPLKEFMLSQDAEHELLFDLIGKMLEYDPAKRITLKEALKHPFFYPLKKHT
T2 sequence (Q96GD4 whole entry): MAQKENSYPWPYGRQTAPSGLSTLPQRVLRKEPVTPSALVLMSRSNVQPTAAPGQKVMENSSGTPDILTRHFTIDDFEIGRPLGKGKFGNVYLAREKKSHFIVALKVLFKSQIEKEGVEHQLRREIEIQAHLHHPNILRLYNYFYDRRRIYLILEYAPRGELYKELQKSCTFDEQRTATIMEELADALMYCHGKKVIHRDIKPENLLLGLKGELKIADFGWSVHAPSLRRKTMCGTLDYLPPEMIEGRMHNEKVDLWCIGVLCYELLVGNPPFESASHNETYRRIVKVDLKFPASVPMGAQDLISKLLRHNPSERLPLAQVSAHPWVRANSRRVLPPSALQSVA

SMILES | Activity [1] | inhibition (INH) [2] | IC50 [3] [µM] | inhibition (INH) [4] | selectivity ratio [5] | selectivity ratio [6] | selectivity ratio [7] | selectivity ratio [8] | IC50 [9] [µM] | IC50 [10] [µM] | IC50 [11] [µM] | inhibition (INH) [12] | IC50 [13] [µM] | IC50 [14] [µM] | IC50 [15] [µM] | inhibition (INH) [16] | IC50 [17] [µM] | IC50 [18] [µM] | inhibition (INH) [19] | IC50 [20] [µM] | further results
CN(C)c1nccn2c(-c3ccnc(N)n3)c(-c3ccc(F)cc3)nc12 | Non-Toxic | Not Active | 6.55 | Not Active | 10 | 4.1 | 6.9 | 15.2 | 9.97 | 24.3 | 6.12 | Not Active | 0.042 | > 10 |  |  |  |  |  |  | 
CN(C)c1nccn2c(-c3cncnc3)c(-c3ccc(F)cc3)nc12 | Non-Toxic |  | > 50 |  |  | 4.4 |  |  | > 50 | 22.8 | > 50 |  |  |  | > 10 | Not Active | > 10 | > 10 | Not Active | > 10 | inhibition (INH) [21]: Not Active
CSc1nccc(-c2c(-c3ccc(F)cc3)nc3c(Cl)nccn23)n1 | Non-Toxic | Not Active | > 100 | Not Active |  | 1.1 |  |  | > 100 | 74 | > 100 | Not Active | > 10 | > 10 |  |  |  |  |  |  | 
CN(C)c1nccn2c(-c3ccnc(N)n3)c(-c3ccccc3)nc12 | Non-Toxic | Not Active | > 100 | Not Active |  | 1 | 1.9 |  | > 100 | 56.5 | 23.4 | Not Active | 0.035 | > 10 |  |  |  |  |  |  | 
CN(C)c1nccn2c(-c3ccc4[nH]ncc4c3)c(-c3ccc(F)cc3)nc12 | Non-Toxic |  | 12.9 |  | 2 | 2 | 0.6 | 2 | > 12.5 | > 12.5 | > 12.5 |  |  |  | > 10 | Not Active | > 10 | > 10 | Not Active | > 10 | inhibition (INH) [21]: Not Active
CSc1nccc(-c2c(-c3ccc(F)cc3)nc3c(N(C)C)nccn23)n1 | Non-Toxic | Not Active | 6.2 | Not Active | 6.4 | 1.1 | 2.9 | 10.8 | 10.4 | 63.5 | 12.5 | Not Active | 1 | > 10 |  |  |  |  |  |  | 
CN(C)c1nccn2c(-c3cnn(C)c3)c(-c3ccc(F)cc3)nc12 | Non-Toxic |  | 2.6 |  | 78.7 | 4 | 0.6 | 38.5 | 1.27 | > 25 | > 25 |  |  |  | > 10 | Not Active | > 10 | > 10 | Not Active | > 10 | inhibition (INH) [21]: Not Active
CN(C)c1nccn2c(-c3ccncc3)c(-c3ccc(F)cc3)nc12 | Non-Toxic |  | 12.8 |  | 36.5 | 1.7 | 1.5 | 7.8 | 2.74 | 57.9 | 28.4 |  |  |  | > 10 | Not Active | > 10 | > 10 | Not Active | > 10 | inhibition (INH) [21]: Not Active
CSc1nccc(-c2c(-c3ccc(F)cc3)nc3c(N)nccn23)n1 | Non-Toxic | Not Active | > 12.5 |  | 1.5 | 1.5 | > 0.9 | 1.5 | > 12.5 | > 12.5 | > 12.5 | Not Active | 0.65 | > 10 |  |  |  |  |  |  | IC50 [4]: 2 µM
CSc1nccc(-c2c(-c3ccccc3)nc3c(N(C)C)nccn23)n1 | Non-Toxic | Not Active | 12.5 | Not Active | 4.6 | 1.8 | 5.6 | 6.5 | 17.6 | 45.6 | 5.99 | Not Active | 3.5 | > 10 |  |  |  |  |  |  | 
CSc1nccc(-c2c(-c3ccccc3)nc3c(Cl)nccn23)n1 | Non-Toxic | Not Active | 1.93 | Not Active | 3.4 | 1.9 | 15.8 | 17.3 | 9.82 | 17.7 | 3.2 | Not Active | 5 | > 10 |  |  |  |  |  |  | 
